Results taken from ChEMBL document CHEMBL1124106, “Synthesis of diethylenetriaminepentaacetic acid conjugated inulin and utility for cellular uptake of liposomes” (J Med Chem, 1988).
Where “and” joins values, the source holds several entries; their conditions need not be identical. Equal entries are not always repeated.

Experiments:
Conditions in all cases: in vivo
Mus musculus [1] = experiment: Biodistribution in mice brain, after 48 hr of intravenous administrating 1-2 ug of compound (entrapped in bovine brain sphingomyelin/ cholesterol multilamellar vehicles); assay type: ADME, organism-based
Summary of the method: (§1)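 BALB/c mice (about 25 g), 3–5 per group, given 50–100 μL tail-vein injection of 111In-labeled conjugate entrapped in SM/CH (2:1 mol/mol) multilamellar vesicles, approx. 100 000 cpm; dose 1–2 μg phospholipid/g body weight. Killed by cervical dislocation at set times; blood, cumulative excretion and rinsed, blotted, weighed tissues γ-counted, blood background subtracted. Result is % injected dose ± SD.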

Mus musculus [2] = experiment: Biodistribution in mice lung, after 24 hr of intravenous administration of 1-2 ug of compound (entrapped in bovine brain sphingomyelin/ cholesterol multilamellar vehicles); assay type: ADME, organism-based; summary of the method: as §1
Mus musculus [3] = experiment: Biodistribution of compound in mice carcass after 0.17 hr of intravenous injection; assay type: ADME, organism-based
Summary of the method: (§2)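 BALB/c mice (about 25 g), n = 4. Free ¹¹¹In- or ⁶⁷Ga-labeled compound (50–100 μL, about 100 000 cpm) was injected into a tail vein. Mice were held in separate cages and killed by cervical dislocation, with blood and cumulative excreta collected. Tissues were rinsed, blotted, weighed and γ-counted, with blood background subtracted (blood volume 8.0%). Values are % injected dose ± SD.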

Mus musculus [4] = experiment: Biodistribution of compound in mice spleen after 21 hr of intravenous injection; assay type: ADME, organism-based; summary of the method: as §2
Mus musculus [5] = experiment: Biodistribution of compound in mice liver after 21 hr of intravenous injection; assay type: ADME, organism-based; summary of the method: as §2
Mus musculus [6] = experiment: Biodistribution in mice heart, after 24 hr of intravenous administration of 1-2 ug of compound (entrapped in bovine brain sphingomyelin/ cholesterol multilamellar vehicles); assay type: ADME, organism-based; summary of the method: as §1
Mus musculus [7] = experiment: Biodistribution of compound in mice leg muscle after 0.17 hr of intravenous injection; assay type: ADME, organism-based, Muscle tissue; summary of the method: as §2
Mus musculus [8] = experiment: Biodistribution in mice leg muscle, after 12 hr of intravenous administration of 1-2 ug of compound (entrapped in bovine brain sphingomyelin/ cholesterol multilamellar vehicles); assay type: ADME, organism-based, Muscle tissue; summary of the method: as §1
Mus musculus [9] = experiment: Biodistribution of compound in mice intestine after 1 hr of intravenous injection; assay type: ADME, organism-based; summary of the method: as §2

ID (Mus musculus [1]): 0.2%
ID (Mus musculus [2]): 0.4%
ID (Mus musculus [3]): 14.2% and 19.3%
ID (Mus musculus [4]): 0.1%
ID (Mus musculus [5]): 0.4% and 2.1%
ID (Mus musculus [6]): 0%
ID (Mus musculus [7]): 3.2% and 3.1%
ID (Mus musculus [8]): 0.4%
ID (Mus musculus [9]): 0.8% and 1.4%
Structure (SMILES): NCCNC(=O)CN(CCN(CCN(CC(=O)O)CC(=O)O)CC(=O)O)CC(=O)O
